Assays:
[1] = target: T1, ATP-dependent translocase ABCB1 (Homo sapiens, UniProt P08183); experiment: Inhibition of ABCB1 in human KBV1 cells assessed as reduction in Calcein-AM dye efflux 1 uM by FACS analysis; assay type: cell-based; conditions: kbv1, 1 µM
Procedure, shortened: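 Trypsinized cells were resuspended in IMDM with 5% FCS. Calcein-AM was added to 3 × 10^5 cells in 4 mL IMDM, with or without 1 μM test compound or 3 μM tariquidar. Intracellular calcein fluorescence was read immediately by flow cytometry, with the drug-sensitive parental line run in parallel.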

[2] = Cytotoxicity against HEK293 cells assessed as reduction in cell viability at 1 uM after 72 hrs by CCK8 assay; assay type: toxicity, cell-based; conditions: human, hek293, 72 h
[3] = target: T1, ATP-dependent translocase ABCB1; experiment: Inhibition of human ABCB1 transfected in HEK293 cells assessed as potentiation of doxorubicin-induced cytotoxicity by measuring doxorubicin resistance ratio at 100 nM after 72 hrs by CCK8 assay relative to parental HEK293 cells (reference value: 96); assay type: cell-based; conditions: hek293, 72 h, 0.1 µM
[4] = target: T1, ATP-dependent translocase ABCB1; experiment: Inhibition of human ABCB1 transfected in HEK293 cells assessed as potentiation of doxorubicin-induced cytotoxicity by measuring doxorubicin resistance ratio at 200 nM after 72 hrs by CCK8 assay relative to parental HEK293 cells (reference value: 96); assay type: cell-based; conditions: hek293, 72 h, 0.2 µM
[5] = target: T1, ATP-dependent translocase ABCB1; experiment: Inhibition of ABCB1 in human KBV1 cells assessed as potentiation of doxorubicin-induced cytotoxicity at 1 uM after 72 hrs by MTT assay; assay type: cell-based; conditions: kbv1, 72 h
Procedure, shortened: (§1)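 The cells were kept in drug-free medium for 7 days. They were seeded at 5000 cells/well, allowed to attach for 24 h at 37 °C, then exposed to graded doxorubicin with or without 50–500 nM test compound or 1 μM tariquidar for a further 72 h. Viability was read by MTT. Results are means of at least three independent experiments.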

[6] = target: T1, ATP-dependent translocase ABCB1; experiment: Inhibition of ABCB1 in human NCI-ADR-RES cells assessed as potentiation of doxorubicin-induced cytotoxicity at 1 uM after 72 hrs by MTT assay; assay type: cell-based; procedure, shortened: as §1
[7] = target: T1, ATP-dependent translocase ABCB1; experiment: Inhibition of ABCB1 in human KBV1 cells assessed as potentiation of doxorubicin-induced cytotoxicity by measuring doxorubicin resistance ratio at 100 nM after 72 hrs by MTT assay relative to parental KB-3-1 cells (reference value: 34); assay type: cell-based; conditions: kbv1, 72 h, 0.1 µM
Procedure, shortened: (§2)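 Cells were kept in drug-free DMEM with 10% FCS for 7 days before assay, then plated at 5000 cells/well for 24 h. Drug at various concentrations was added with a nontoxic fixed level of modulator for 72 h, and the read-out was MTT. IC50 came from fitted curves (≥3 experiments). RR = IC50 of the resistant line / IC50 of the parental line.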

[8] = target: T1, ATP-dependent translocase ABCB1; experiment: Inhibition of ABCB1 in human KBV1 cells assessed as potentiation of doxorubicin-induced cytotoxicity by measuring doxorubicin resistance ratio at 50 nM after 72 hrs by MTT assay relative to parental KB-3-1 cells (reference value: 34); assay type: cell-based; conditions: kbv1, 72 h, 0.05 µM; procedure, shortened: as §2
[9] = target: T1, ATP-dependent translocase ABCB1; experiment: Inhibition of ABCB1 in human KBV1 cells assessed as potentiation of colchicine-induced cytotoxicity by measuring colchicine resistance ratio at 500 nM after 72 hrs by MTT assay relative to parental KB-3-1 cells (reference value: 55); assay type: cell-based; conditions: kbv1, 72 h, 0.5 µM; procedure, shortened: as §2
[10] = target: T1, ATP-dependent translocase ABCB1; experiment: Inhibition of ABCB1 in human KBV1 cells assessed as potentiation of colchicine-induced cytotoxicity by measuring colchicine resistance ratio at 200 nM after 72 hrs by MTT assay relative to parental KB-3-1 cells (reference value: 55); assay type: cell-based; conditions: kbv1, 72 h, 0.2 µM; procedure, shortened: as §2
[11] = target: T1, ATP-dependent translocase ABCB1; experiment: Inhibition of ABCB1 in human NCI-ADR-RES cells assessed as potentiation of doxorubicin-induced cytotoxicity by measuring doxorubicin resistance ratio at 200 nM after 72 hrs by MTT assay relative to parental OVCAR8 cells (reference value: 46); assay type: cell-based; conditions: ovcar-8, 72 h, 0.2 µM; procedure, shortened: as §2
[12] = target: T1, ATP-dependent translocase ABCB1; experiment: Inhibition of ABCB1 in human NCI-ADR-RES cells assessed as potentiation of doxorubicin-induced cytotoxicity by measuring doxorubicin resistance ratio at 100 nM after 72 hrs by MTT assay relative to parental OVCAR8 cells (reference value: 46); assay type: cell-based; conditions: ovcar-8, 72 h, 0.1 µM; procedure, shortened: as §2
[13] = target: T1, ATP-dependent translocase ABCB1; experiment: Inhibition of ABCB1 in human NCI-ADR-RES cells assessed as potentiation of colchicine-induced cytotoxicity by measuring colchicine resistance ratio at 500 nM after 72 hrs by MTT assay relative to parental OVCAR8 cells (reference value: 59); assay type: cell-based; conditions: ovcar-8, 72 h, 0.5 µM; procedure, shortened: as §2
[14] = target: T1, ATP-dependent translocase ABCB1; experiment: Inhibition of ABCB1 in human NCI-ADR-RES cells assessed as potentiation of colchicine-induced cytotoxicity by measuring colchicine resistance ratio at 200 nM after 72 hrs by MTT assay relative to parental OVCAR8 cells (reference value: 59); assay type: cell-based; conditions: ovcar-8, 72 h, 0.2 µM; procedure, shortened: as §2
[15] = target: T1, ATP-dependent translocase ABCB1; experiment: Inhibition of ABCB1 in human NCI-ADR-RES cells assessed as potentiation of colchicine-induced cytotoxicity by measuring colchicine resistance ratio at 50 nM after 72 hrs by MTT assay relative to parental OVCAR8 cells (reference value: 59); assay type: cell-based; conditions: ovcar-8, 72 h, 0.05 µM; procedure, shortened: as §2
[16] = target: T1, ATP-dependent translocase ABCB1; experiment: Inhibition of ABCB1 in human NCI-ADR-RES cells assessed as potentiation of vincristine-induced cytotoxicity by measuring vincristine resistance ratio at 200 nM after 72 hrs by MTT assay relative to parental OVCAR8 cells (reference value: 435); assay type: cell-based; conditions: ovcar-8, 72 h, 0.2 µM; procedure, shortened: as §2
[17] = target: T1, ATP-dependent translocase ABCB1; experiment: Inhibition of ABCB1 in human NCI-ADR-RES cells assessed as potentiation of vincristine-induced cytotoxicity by measuring vincristine resistance ratio at 100 nM after 72 hrs by MTT assay relative to parental OVCAR8 cells (reference value: 435); assay type: cell-based; conditions: ovcar-8, 72 h, 0.1 µM; procedure, shortened: as §2
[18] = tested on: KB 3-1; experiment: Induction of apoptosis in human KB-3-1 cells assessed as viable cells at 1 uM after 48 hrs by Annexin V-FITC/propidium iodide staining based FACS analysis (reference value: 88.4%); assay type: functional; conditions: KB 3-1, 48 h, read-out: Activity
[19] = tested on: KB 3-1; experiment: Induction of apoptosis in human KB-3-1 cells assessed as early apoptotic cells at 1 uM after 48 hrs by Annexin V-FITC/propidium iodide staining based FACS analysis (reference value: 5.1%); assay type: functional
[20] = tested on: KB-V1; experiment: Induction of apoptosis in human KBV1 cells assessed as viable cells at 1 uM after 48 hrs by Annexin V-FITC/propidium iodide staining based FACS analysis (reference value: 86.1%); assay type: functional; conditions: KB-V1, 48 h, read-out: Activity
[21] = tested on: KB-V1; experiment: Induction of apoptosis in human KBV1 cells assessed as necrotic cells at 1 uM after 48 hrs by Annexin V-FITC/propidium iodide staining based FACS analysis (reference value: 1%); assay type: functional
[22] = tested on: KB 3-1; experiment: Potentiation of colchicine-induced apoptosis in human KB-3-1 cells assessed as viable cells at 1 uM after 48 hrs by Annexin V-FITC/propidium iodide staining based FACS analysis (reference value: 38.9%); assay type: functional; conditions: KB 3-1, 48 h, read-out: Activity
[23] = tested on: KB 3-1; experiment: Potentiation of colchicine-induced apoptosis in human KB-3-1 cells assessed as late apoptotic cells at 1 uM after 48 hrs by Annexin V-FITC/propidium iodide staining based FACS analysis (reference value: 25.7%); assay type: functional

T1 sequence (P08183 whole entry): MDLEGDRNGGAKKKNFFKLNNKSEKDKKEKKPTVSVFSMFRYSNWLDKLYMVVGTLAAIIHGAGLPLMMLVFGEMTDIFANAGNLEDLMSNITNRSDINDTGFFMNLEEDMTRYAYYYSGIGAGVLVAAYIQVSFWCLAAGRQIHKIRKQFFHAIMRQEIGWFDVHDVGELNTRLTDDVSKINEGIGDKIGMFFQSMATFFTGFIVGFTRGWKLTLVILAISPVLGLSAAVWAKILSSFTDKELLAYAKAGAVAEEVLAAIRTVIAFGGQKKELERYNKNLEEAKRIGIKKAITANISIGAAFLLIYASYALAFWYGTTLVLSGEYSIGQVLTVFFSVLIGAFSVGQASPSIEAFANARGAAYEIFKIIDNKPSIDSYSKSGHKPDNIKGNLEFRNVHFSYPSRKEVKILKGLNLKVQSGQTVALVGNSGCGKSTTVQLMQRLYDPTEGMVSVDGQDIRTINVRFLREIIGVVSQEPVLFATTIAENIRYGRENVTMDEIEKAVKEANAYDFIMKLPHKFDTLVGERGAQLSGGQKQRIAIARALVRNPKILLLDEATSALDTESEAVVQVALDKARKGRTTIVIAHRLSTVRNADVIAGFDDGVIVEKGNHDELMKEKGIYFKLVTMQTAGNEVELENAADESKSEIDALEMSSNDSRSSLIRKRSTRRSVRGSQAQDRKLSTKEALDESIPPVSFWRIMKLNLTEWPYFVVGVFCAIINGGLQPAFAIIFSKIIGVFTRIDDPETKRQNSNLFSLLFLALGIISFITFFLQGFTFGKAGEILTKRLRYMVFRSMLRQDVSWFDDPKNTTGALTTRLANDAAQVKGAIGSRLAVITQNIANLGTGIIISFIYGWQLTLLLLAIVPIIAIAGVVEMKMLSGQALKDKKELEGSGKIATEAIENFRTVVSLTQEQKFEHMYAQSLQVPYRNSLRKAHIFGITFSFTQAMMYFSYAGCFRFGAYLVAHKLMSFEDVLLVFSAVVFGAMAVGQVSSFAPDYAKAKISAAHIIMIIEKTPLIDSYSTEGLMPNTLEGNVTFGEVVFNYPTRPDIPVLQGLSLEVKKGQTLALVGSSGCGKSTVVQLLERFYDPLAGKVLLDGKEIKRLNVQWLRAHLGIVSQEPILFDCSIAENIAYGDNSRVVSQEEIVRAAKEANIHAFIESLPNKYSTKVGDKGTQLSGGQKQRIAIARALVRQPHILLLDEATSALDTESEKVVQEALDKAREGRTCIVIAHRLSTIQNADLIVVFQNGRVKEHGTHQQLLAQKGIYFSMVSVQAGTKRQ

## COc1ccc2cc1Oc1ccc(cc1)C[C@H]1c3cc(c(OC)cc3CCN1C)Oc1c(OC)c(OC)c(OC)c3c1[C@H](C2)N(C)CC3 [HERNANDEZINE]
[1]
  inhibition (INH): Active
[2]
  Activity: Non-Toxic
[3]
  Ratio: 11
[4]
  Ratio: 8
[5]
  inhibition (INH): Active
[6]
  inhibition (INH): Active
[7]
  Ratio: 5
[8]
  Ratio: 9
[9]
  Ratio: 3
[10]
  Ratio: 13
[11]
  Ratio: 5
[12]
  Ratio: 11
[13]
  Ratio: 4
[14]
  Ratio: 10
[15]
  Ratio: 46
[16]
  Ratio: 196
[17]
  Ratio: 433
[18]
  viability at 1 µM: 88.8%
[19]
  Activity: 6.6%
[20]
  viability at 1 µM: 87.6%
[21]
  Activity: 1%
[22]
  viability at 1 µM: 37.4%
[23]
  Activity: 26.4%

From ChEMBL document CHEMBL3867440, “Hernandezine, a Bisbenzylisoquinoline Alkaloid with Selective Inhibitory Activity against Multidrug-Resistance-Linked ATP-Binding Cassette Drug Transporter ABCB1” (J Nat Prod, 2016)
